Series [1] has as its system PAIII rat prostate adenocarcinoma cells. Put plainly: IP-MS of PTHrP1–17 in PAIII conditioned media with MMP inhibition. Format: cell-based.
Series [2] concerns SAOS-2 osteosarcoma cells. Put plainly: IP-MS of PTHrP1–17 in SAOS-2 conditioned media with exogenous MMP-3. Particulars: SAOS-2+MMP-3 100 ng/ml; SAOS-2 alone = 0.004. In kind it is cell-based, human.
Series [3] concerns PTH1R. The following applies: PTH1R overexpressing CHO-K1 cells; cited from earlier work.
In series [4] the test system is PTH1R. Particulars: PTH1R overexpressing CHO-K1 cells; cited from earlier work. The source holds these as a separate data set.
The target in series [5] is T1, PTH1R (Mus musculus, UniProt P41593).
T1 sequence (P41593 27-591): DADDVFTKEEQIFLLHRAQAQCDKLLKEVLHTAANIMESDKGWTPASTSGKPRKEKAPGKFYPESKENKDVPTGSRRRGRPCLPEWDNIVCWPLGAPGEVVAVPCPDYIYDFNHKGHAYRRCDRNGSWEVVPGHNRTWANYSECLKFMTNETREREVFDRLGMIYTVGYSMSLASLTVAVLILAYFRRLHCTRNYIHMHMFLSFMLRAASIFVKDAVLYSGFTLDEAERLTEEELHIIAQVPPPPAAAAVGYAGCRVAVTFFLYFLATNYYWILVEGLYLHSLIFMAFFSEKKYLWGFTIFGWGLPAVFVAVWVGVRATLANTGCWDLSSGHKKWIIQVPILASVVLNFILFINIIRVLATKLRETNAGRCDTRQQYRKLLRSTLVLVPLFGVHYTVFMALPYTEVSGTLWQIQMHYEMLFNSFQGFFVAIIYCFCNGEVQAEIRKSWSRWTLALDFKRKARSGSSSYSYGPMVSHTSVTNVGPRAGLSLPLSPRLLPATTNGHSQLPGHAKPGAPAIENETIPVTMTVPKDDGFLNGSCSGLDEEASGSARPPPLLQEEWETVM
Put plainly: Calcium flux in PTH1R knockdown MC3T3 cells. Format: cell-based. The following applies: shPTH1R versus shControl MC3T3, 10 nM. The method in brief:
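Stable shPTH1R MC3T3 clones came from lentiviral transduction of three pooled PTH1R shRNAs; shControl clones carried a scrambled sequence. Cells (1 × 10^5) were loaded with Fluo-4 Direct. Time-lapse microscopy followed fluorescence after peptide addition. Increases (RFU) were measured in single cells, n = 20/group, from three fields per condition. A second shPTH1R clone was also tested.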

Series [6] concerns SCID-Beige mice. Put plainly: In vivo calvarial injection assay. More on the design: species or system mouse. The following applies: 2 μg s.c. over the calvaria every 6 h for 3 days, n = 3/group. The method in brief:
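Randomized 4–6-week-old female SCID-Beige mice (n = 3/group) received 2 μg peptide s.c. over the calvaria every 6 h for 3 days. Calvariae were harvested 10 h after the last injection, fixed and scanned by high-resolution μCT. They were then decalcified (14% EDTA, pH 7.4, 3 days) and paraffin-embedded, and 5 μm sections were stained with H&E, trichrome and TRAcP. Bone-lining multinucleated TRAcP-positive osteoclasts were counted per μm bone.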

For series [7], the system named is calvariae of Rag2−/− neonates. Briefly: Neonatal calvaria ex vivo assay. More on the design: species or system mouse. Particulars: 10 nM, 14 days, n = 4/group. The gist of the method: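 Calvariae were isolated from 4-day-old Rag2−/− neonates and kept in organ culture. They were exposed to peptides for 14 days, n = 4/group.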
The test system of series [8] is ERK phosphorylation in MSCs. Briefly: ERK phosphorylation in primary MSCs. The following applies: 10 nM, 5 min, vs control or scrambled peptide. Format: cell-based, mouse.
In the next series the test system is MSCs. Put plainly: Migration of primary MSCs. In kind it is cell-based, mouse. Particulars: 10 nM in serum free media, 6 h / 5-h (methods), n = 3/group.
For series [9], the target named is T1, PTH1R. Put plainly: Calcium flux in MC3T3 osteoblasts. In kind it is cell-based. Particulars: MC3T3, 10 nM, fluorescence in individual cells, n = 20/group. The gist of the method: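 MC3T3 cells (1 × 10^5) were loaded with Fluo-4 Direct calcium reagent and imaged by time-lapse fluorescence microscopy before and after peptide addition (0 and 60 s frames shown). Fluorescence rise was quantified in individual cells, n = 20/group, from three fields of view per condition.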

Series [10] deals with T1, PTH1R. Put plainly: cAMP production in MC3T3 osteoblasts. The following applies: MC3T3, 10 nM for 15 min, n = 5/group. Format: cell-based. The method in brief:
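MC3T3 osteoblasts were plated at 2.5 × 10^4 cells/well and exposed to peptides for 15 min (range 1–100 tested), n = 5/group. cAMP was measured with the cAMP-Glo luminescent assay. The forskolin analogue NKH477 (15 min) served as positive control. Groups were compared by ANOVA with Tukey's test.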

In series [11] the target is T1, PTH1R. Put plainly: ERK phosphorylation in PTH1R knockdown MC3T3 cells. In kind it is cell-based. Particulars: shPTH1R MC3T3 versus control shRNA, 10 nM for 5 min. The gist of the method:
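PTH1R knockdown MC3T3 clones were made by lentiviral transduction of a pool of three shRNAs, with scrambled-sequence shControl clones; clone D was used. Cells got peptides for 5 min and were lysed in RIPA. Phospho-ERK immunoblots were blocked in 5% BSA, detected with HRP secondary and normalised to actin loading control. Triplicate experiments.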

The subject of another series is osteoblasts. Briefly: Tumour necrosis factor-α-induced cell death of osteoblasts. Format: cell-based.
In series [12] the test system is CREB phosphorylation in MC3T3 osteoblasts. Briefly: CREB phosphorylation in MC3T3 osteoblasts. Format: cell-based, mouse. The following applies: MC3T3, 10 nM for 5 min in serum free media. The gist of the method: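 Immunoblot of MC3T3 osteoblasts exposed to peptides for 5 min in serum-free media. Controls were serum-free (S0), 10% serum (S10) and a scrambled peptide. Cells were lysed in RIPA buffer (pH 8) and protein was measured by BCA. Blots were blocked in 5% BSA for 1 h, probed with primary antibody then HRP-conjugated secondary, with actin as loading control. Run in triplicate.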

For the next series, the system named is RANKL. Put plainly: RANKL expression in whole bone marrow co-cultures. Format: cell-based, mouse. The following applies: 10 nM for 48 h.
Another series has as its target MMP-3 (Homo sapiens, UniProt P08254). Briefly: MMP-3 processing of PTHrP. Particulars: MALDI-TOF. In kind it is in vitro ADME. The method in brief:
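Recombinant PTHrP1–86 (100 ng) was digested 1 h with active MMP-3 (100 ng) in 0.15 M NaCl, Tris pH 7.6 buffer. Products were resolved by SDS-PAGE with Coomassie staining and by immunoblot. N-terminal sequencing was done, and for MALDI-TOF peptides were C18-extracted and mixed with α-cyano-4-hydroxycinnamic acid matrix.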

Series [13] has as its system ERK phosphorylation in MC3T3 osteoblasts. Put plainly: ERK phosphorylation in osteoblasts. Format: cell-based, mouse. The following applies: 10 nM, 5 min, serum free media, vs control or scrambled peptide.
The test system of series [14] is SCID-Beige mice. Briefly: Murine model of ectopic bone formation. Format: in vivo, mouse. The following applies: 40 μg/kg/day s.c., 21 days. The gist of the method:
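Gelfoam sponges loaded with 1 × 10^6 bone marrow MSCs from C57BL/6 mice were implanted s.c. into randomized 6-week-old male SCID-Beige mice, two implants per flank, n = 3/group. After 1-week recovery, peptides or vehicle were injected s.c. daily at 40 μg/kg/day for 21 days. Ossicles were excised for μCT and trichrome histology, with bone matrix quantified.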

Another series has as its system osteoprotegerin (OPG). Put plainly: OPG expression in whole bone marrow co-cultures. In kind it is cell-based, mouse. Particulars: 10 nM for 48 h.
The test system of the next series is MC3T3 cells. Briefly: Migration of MC3T3 osteoblasts. In kind it is cell-based, mouse. The following applies: MC3T3, 10 nM in serum free media, 6 h / 5-h (methods), n = 3/group. The method in brief: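 Modified Boyden chamber assay: after 24-h serum starvation, 5 × 10^5 MC3T3 cells were seeded in the upper chamber (n = 3/group). Migration toward peptide in serum-free media ran at 37 °C, 5 h per methods (6 h in legend). Serum-free and 1% serum media were negative and positive controls. Cells were counted per ×20 field in five micrographs per condition.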

The mark [15] stands for this setting: bone marrow cultures, n = 3/group.

MMP-3, sequence (P08254 100-272 limits assumed): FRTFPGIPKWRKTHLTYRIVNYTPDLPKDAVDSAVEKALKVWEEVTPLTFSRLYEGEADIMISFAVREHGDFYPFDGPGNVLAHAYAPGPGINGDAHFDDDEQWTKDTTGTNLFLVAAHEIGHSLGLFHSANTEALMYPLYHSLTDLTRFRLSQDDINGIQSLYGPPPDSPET

In the case of `CNC(=O)[C@H](Cc1c[nH]c2ccccc12)NC(=O)[C@@H](CC(=O)NO)CC(C)C` [GM6001], the “reduction of the amount of PTHrP1–17 in conditioned media” value in series [1] (PAIII, GM6001 10 μM, serum free 24 h, IP-MS with SIS1–17) is 77%. In series [1] (PaIII+GM6001 10 μM, PaIII alone = 0.13), the “ratio of endogenous PTHrP1–17 to PTHrP1–17 SIS (peak areas)” value is on record as 0.03.
Take “MMP-3: recombinant MMP-3 (Millipore, #444217) added to SAOS-2 cells”: the “ratio of endogenous PTHrP1–17 to PTHrP1–17 SIS (peak areas)” value in series [2] is recorded as 0.03.
Take “PTHrP1–16: N-terminal PTHrP fragment of a recent study (ref 31) (AVSEHQLLHDKGKSIQ; UniProt P12272 37-52, looked up, fragment)”: in the series on PTH1R [3], the calcium flux entry was “no effect on calcium flux”. Also, the cAMP production result in the series with PTH1R [4] is “does not result in cAMP production”.
With “PTHrP1–36: mature 36 amino acid form of parathyroid hormone-related protein (ProImmune)”, the “calcium flux in PTH1R knockdown cells” value with PTH1R [5] is reported as “significantly reduced”. In the series with SCID-Beige mice [6], the “bone resorption of calvaria” value was “displayed areas of extensive bone resorption”. In addition, in series [7], the “bone formation in calvaria ex vivo” value was “no evidence of bone formation”. Further, the “degradation of calvaria ex vivo” value in [7] is on record as “significant degradation of the calvaria”. Moreover, the ERK phosphorylation result in series [8] and in series [13] was “induced ERK phosphorylation within 5 min” in each case. Also, the migration result with MSCs and in the series with MC3T3 cells was “significantly increased migration” throughout. Also, the calcium flux result with PTH1R [9] is given as “triggered increases in calcium flux”. The cAMP production entry in the series with PTH1R [10] is “induced cAMP”. The “ability to induce ERK phosphorylation in PTH1R knockdown cells” value with PTH1R [11] is “abrogated”. The “prevention of tumour necrosis factor-α-induced cell death” value in the series on osteoblasts is “did not prevent”. Further, the CREB phosphorylation entry in series [12] was “only induced by PTHrP1–36”. Besides, in the series on RANKL (setting [15]), the “RANKL expression (real-time PCR)” value was “significantly enhanced RANKL expression”. Also, the “ratio of average RANKL:OPG transcripts” value in the series with RANKL (bone marrow cultures, real-time PCR) was determined as 15.03. Moreover, the “RANKL expression (RT-PCR)” value in the series on RANKL (primary bone marrow cultures) is reported as “increased RANKL expression”. For the same molecule, in the series with MMP-3 (0.15 M NaCl, 50 mM Tris pH 7.6), the “further cleavage of PTHrP1–36 by MMP-3” value was “further cleaved to distinct stable peptide products”. In addition, the “time in which MMP-3 generated the main PTHrP products” value with MMP-3 (kinetic analyses) is at most 1 h. For the same molecule, the “osteoid in trichrome stained ossicle sections” value in the series with SCID-Beige mice [14] (n = 3/group) is reported as “a significant amount of osteoid”. Also, the “trabecular bone volume of hind limbs” value with SCID-Beige mice [14] (compared to control) is given as “significantly more bone”. Besides, in the series with SCID-Beige mice [14] (intermittent, n = 3/group), the “bone formation in ectopic ossicles, μCT” value is reported as “revealed bone formation”. Further, in the series with osteoprotegerin (OPG) (setting [15]), the “OPG expression (real-time PCR)” value is recorded as “suppressing OPG”. Besides, the “OPG expression (RT-PCR)” value with osteoprotegerin (OPG) (primary bone marrow cultures) is recorded as “appeared to suppress the expression of osteoprotegerin (OPG)”.

These data come from paper PMC7771297 (Oncogene, 2017).
